Source: PubChem BioAssay
Active and inactive are the calls of the source.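 How the source made its calls, unless noted: active means viability at or under a set limit in both replicates, limit being median viability minus 3 SD (cut at about 48% in these data, passing the limit was not always enough); inconclusive means at or under the limit in just one replicate; inactive means at or above the limit in both replicates.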

Tests used:
[1] = reducers of endogenous Her2 protein level, primary screen, SKBR3 breast tumor cells, AlphaScreen, ATP viability (AID 461;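 active means Her2 level under about 52% in both replicate screens, with viability over 70% of control, limit read from the data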;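 on Her2 level: lower value means less Her2 protein in the cells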;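 on viability: percent of carrier control wells set as 100% viability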); conditions: 18-24 h, measured here: SKBR3 viability, ATP luminescence, at 10 µM
[2] = target: Receptor tyrosine-protein kinase erbB-2 (Homo sapiens) (UniProt P04626); experiment: as above; conditions: 18-24 h, at 10 µM, stronger effect = lower value
[3] = SK-BR-3 cell growth inhibitors, pilot screen, 24 h, human (AID 572;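 active means viability at or below 10% of carrier control in both of two separate runs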;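 further: compound exposure lasted between 18 and 24 h rather than exactly 24 h; 100% = carrier-treated control wells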); conditions: SK-BR-3 viability, CellTiter-Glo luminescence, at 10 µM, stronger effect = lower value
[4] = HUVEC growth inhibition – cell-based, human, primary screen (AID 575;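 active means viability at or below 30% in both replicate assays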;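 further: 100% = median of untreated cell wells with 0.1% DMSO on each plate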); conditions: HUVEC proliferation, CellTiter-Glo luminescence, 72 h; at 10 µM; stronger effect = lower value
Summary of the method: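 system = HUVEC primary cells | amount = 1250 cells/well | buffer or medium = supplemented EBM, 2% fetal bovine serum | dosing = single-point 10 µM, DMSO 0.1% final | times = 72 h compound incubation | detection = CTG luminescence | read-out = % viability relative to median vehicle-well signal on each plate | control set = vehicle and MePR control wells | format = collagen-coated 384-well format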

[5] = growth inhibitors of H69AR lung tumor, primary screen, human, duplicate replicates (AID 580); conditions: H69AR lung tumor cells viability, ATP luminescence, 72 h; at 10 µM; stronger effect = lower value;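 further: 100% = mean luminescence of untreated wells and 0% = no signal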
[6] = reversal of MRP1-mediated doxorubicin resistance, pilot screen, H69AR cells, doxorubicin co-treatment (AID 601;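 active means viability loss from added drug above about 55%, and viability with drug at most 40%, in both replicates, limit read from the data, passing the limit was not always enough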); conditions: CellTiter-Glo, 72 h, at 10 µM; for differential viability (reversal): stronger effect = higher value
[7] = 384-well plate pilot, post-Golgi transport modulator project, inhibition of yeast transport mutant growth (AID 636; in the data active means inhibition above about 31%); conditions: absorbance 615 nm, about 18 h, stronger effect = higher value
[8] = growth suppression of yeast trafficking mutant, preliminary HTS, modulators of trafficking downstream of Golgi apparatus project, 1536-format plate, OD 615 nm (AID 637; in the data active means inhibition above about 30%); conditions: yeast transport mutant growth, absorbance 615 nm, 18 h; stronger effect = higher value
[9] = H69AR cells + 2 uM doxorubicin, measured here: viability with 2 uM doxorubicin, stronger effect = lower value
[10] = H69AR cells, compound alone cytotoxicity

Chain of Receptor tyrosine-protein kinase erbB-2 (Homo sapiens) (P04626 whole entry, looked up): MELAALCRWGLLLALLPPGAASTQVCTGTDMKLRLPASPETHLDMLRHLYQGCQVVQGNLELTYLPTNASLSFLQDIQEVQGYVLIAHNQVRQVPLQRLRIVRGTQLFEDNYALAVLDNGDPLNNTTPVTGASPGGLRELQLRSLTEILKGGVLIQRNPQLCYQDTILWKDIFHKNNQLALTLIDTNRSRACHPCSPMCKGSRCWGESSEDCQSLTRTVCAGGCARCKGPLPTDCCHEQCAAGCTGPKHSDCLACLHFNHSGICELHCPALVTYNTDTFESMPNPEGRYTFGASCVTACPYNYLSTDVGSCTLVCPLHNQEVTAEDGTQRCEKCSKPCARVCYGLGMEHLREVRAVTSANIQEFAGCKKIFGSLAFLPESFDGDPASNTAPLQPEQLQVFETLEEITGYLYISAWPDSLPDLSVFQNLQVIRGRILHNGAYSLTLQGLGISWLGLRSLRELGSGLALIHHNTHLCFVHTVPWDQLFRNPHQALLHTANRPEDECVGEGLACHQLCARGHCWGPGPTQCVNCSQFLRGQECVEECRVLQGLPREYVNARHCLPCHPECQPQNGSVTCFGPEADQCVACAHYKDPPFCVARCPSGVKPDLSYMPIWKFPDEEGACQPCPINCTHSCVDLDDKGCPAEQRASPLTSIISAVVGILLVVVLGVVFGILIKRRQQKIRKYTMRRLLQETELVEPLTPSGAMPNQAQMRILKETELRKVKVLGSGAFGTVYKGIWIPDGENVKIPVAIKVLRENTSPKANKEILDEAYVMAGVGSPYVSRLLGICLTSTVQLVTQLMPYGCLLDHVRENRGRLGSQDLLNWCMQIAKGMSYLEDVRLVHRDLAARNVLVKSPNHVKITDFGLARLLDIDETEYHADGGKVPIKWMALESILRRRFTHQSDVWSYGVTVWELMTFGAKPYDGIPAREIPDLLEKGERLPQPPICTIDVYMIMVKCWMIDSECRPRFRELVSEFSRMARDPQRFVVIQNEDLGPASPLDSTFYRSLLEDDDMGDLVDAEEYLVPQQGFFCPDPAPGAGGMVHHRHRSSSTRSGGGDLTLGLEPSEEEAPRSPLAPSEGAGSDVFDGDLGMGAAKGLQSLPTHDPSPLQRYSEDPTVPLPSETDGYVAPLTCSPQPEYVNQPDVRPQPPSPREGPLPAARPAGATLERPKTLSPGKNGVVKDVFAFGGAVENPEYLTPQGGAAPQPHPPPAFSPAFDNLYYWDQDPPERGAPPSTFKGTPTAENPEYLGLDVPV

Row | SMILES | viability [1] | Her2 level [2] | viability [3] | viability [4] | viability [5] | differential viability (reversal) ([6]; H69AR cells + 2 uM doxorubicin) | viability [6, 9] | viability [6, 10] | inhibition [7] | inhibition [8]
1 | O=C(c1cn(-c2ccccc2)nc1-c1cccs1)N1CCN(c2ccccn2)CC1 | 101% | 79.5% (inactive) | 101% (inactive) | 72.4% (inactive) | 45.1% (active) | -40% (inactive) | 85.1% | 45.1% | -3.29% (inactive) | -2.38% (inactive)
2 | CCOc1ccccc1C(=O)N1CCN(c2cccc(Cl)c2)CC1 | 118% | 80% (inactive) | 118% (inactive) | 23.3% (active) | 28.2% (active) | -35.7% (inactive) | 63.8% | 28.2% | -4.53% (inactive) | 1.15% (inactive)
3 | Nc1nnc(C(=O)c2ccccc2N)s1 | 108% | 91% (inactive) | 108% (inactive) | 102% (inactive) | 96.3% (inactive) | 5.43% (inactive) | 90.9% | 96.3% | -1.04% (inactive) | 3.93% (inactive)
4 | COc1ccc(-c2cc(C(=O)NCc3ccc(Cl)cc3)no2)cc1OC | 92.5% | 88.5% (inactive) | 92.5% (inactive) | 83% (inactive) | 100% (inactive) | 0.66% (inactive) | 99.5% | 100% | -6.35% (inactive) | -0.33% (inactive)
5 | Cc1cc(-c2ccccc2)nc2cc(C(=O)NCCCn3ccnc3)nn12 | 104% | 103% (inactive) | 104% (inactive) | 98.8% (inactive) | 88.2% (inactive) | 8.86% (inactive) | 79.3% | 88.2% | -6.13% (inactive) | -1.45% (inactive)
6 | COc1ccc(Cc2nnc(NC(=O)Cc3cccs3)s2)cc1 | 104% | 112% (inactive) | 104% (inactive) | 103% (inactive) | 106% (inactive) | 5.58% (inactive) | 101% | 106% | 0.41% (inactive) | -4.29% (inactive)
7 | O=C1CC(c2ccc(S(=O)(=O)N3CCN(c4ccccc4)CC3)cc2)CN1 (stereo not given) | 96% | 90% (inactive) | 96% (inactive) | 93% (inactive) | 96.4% (inactive) | 1.82% (inactive) | 94.6% | 96.4% | -7.3% (inactive) | -10% (inactive)
8 | O=C(NCc1cccnc1)C1CCCN(S(=O)(=O)c2ccc(Cl)cc2)C1 (stereo not given) | 102% | 96% (inactive) | 102% (inactive) | 77.1% (inactive) | 86.9% (inactive) | 1.95% (inactive) | 84.9% | 86.9% | -2.57% (inactive) | -1.75% (inactive)
9 | C/C=C/Cn1c(Br)nc2c1c(=O)[nH]c(=O)n2C | 101% | 91% (inactive) | 101% (inactive) | 90.7% (inactive) | 93.5% (inactive) | 7.23% (inactive) | 86.3% | 93.5% | -6.53% (inactive) | 0.16% (inactive)
10 | O=C(COc1ccc(Cl)cc1)NCc1nnc(SCC(=O)Nc2ccc3c(c2)OCCO3)o1 | 102% | 122% (inactive) | 102% (inactive) | 112% (inactive) | 97.3% (inactive) | -3.68% (inactive) | 101% | 97.3% | 2.82% (inactive) | -11.7% (inactive)
11 | COc1ccc(CN2C(=O)c3cccnc3C2Nc2cc(Cl)ccc2OC)cc1 (stereo not given) | 84.5% | 110% (inactive) | 84.5% (inactive) | 85% (inactive) | 93.2% (inactive) | 0.7% (inactive) | 92.5% | 93.2% | 2.67% (inactive) | -1.8% (inactive)
12 | COc1ccc(N2CCN(c3ncnc4c3cnn4-c3ccc(C)cc3C)CC2)cc1 | 81% | 72.5% (inactive) | 81% (inactive) | 87.1% (inactive) | 66.2% (inactive) | 46.8% (inactive) | 19.4% | 66.2% | -1.58% (inactive) | -1.29% (inactive)
13 | Cc1ccc(N2CC(C(=O)Nc3nnc(C)s3)CC2=O)cc1 (stereo not given) | 110% | 90% (inactive) | 110% (inactive) | 86.2% (inactive) | 106% (inactive) | 16.4% (inactive) | 89.9% | 106% | -4.67% (inactive) | 0.65% (inactive)
14 | O=c1[nH]c(N2CCc3ccccc32)nc2c1CCCC2 | 125% | 104% (inactive) | 125% (inactive) | 101% (inactive) | 104% (inactive) | 21.9% (inactive) | 81.8% | 104% | -1.87% (inactive) | -1.45% (inactive)
15 | COc1ccc(N2CCN(Cc3nc4ccccc4c(=O)[nH]3)CC2)cc1 | 104% | 98% (inactive) | 104% (inactive) | 92.1% (inactive) | 94.3% (inactive) | -2.54% (inactive) | 96.8% | 94.3% | -3.33% (inactive) | -5.57% (inactive)
16 | COC(=O)c1ccccc1NC(=O)C1CC(=O)N(c2ccc(F)cc2)C1 (stereo not given) | 121% | 77% (inactive) | 121% (inactive) | 108% (inactive) | 96% (inactive) | 15.5% (inactive) | 80.6% | 96% | -6.4% (inactive) | 2.13% (inactive)
17 | Nc1nnnn1/N=C/c1ccccn1 | 69% | 108% (inactive) | 69% (inactive) | 114% (inactive) | 97.2% (inactive) | 11% (inactive) | 86.2% | 97.2% | -4.73% (inactive) | 24% (inactive)
18 | N#Cc1c(NC(=O)CSc2nnnn2C2CCCC2)sc2c1CCCC2 | 82.5% | 85% (inactive) | 82.5% (inactive) | 94.6% (inactive) | 69.9% (inactive) | 1.64% (inactive) | 68.2% | 69.9% | -0.53% (inactive) | 0.16% (inactive)
19 | O=C(O)c1ccc2c(c1)N(Cc1ccccc1F)C(=O)c1ccccc1S2=O (stereo not given) | 96% | 83.5% (inactive) | 96% (inactive) | 92.8% (inactive) | 103% (inactive) | 5.27% (inactive) | 97.8% | 103% | -3.73% (inactive) | 4.43% (inactive)
20 | c1ccc2c(Cn3ccnc3)c[nH]c2c1 | 109% | 114% (inactive) | 109% (inactive) | 85.3% (inactive) | 86% (inactive) | -5.34% (inactive) | 91.4% | 86% | -5.19% (inactive) | -2.62% (inactive)
21 | Cc1noc(C)c1S(=O)(=O)N1CCC(C(=O)N2CCN(Cc3ccc4c(c3)OCO4)CC2)CC1 | 94% | 92.5% (inactive) | 94% (inactive) | 99% (inactive) | 91.9% (inactive) | -6.75% (inactive) | 98.6% | 91.9% | -1.45% (inactive) | -0.63% (inactive)
22 | CCN(CC)CCCN1C(=O)C(=O)/C(=C(/O)c2ccccc2)C1c1ccccn1 (stereo not given) | 96.5% | 100% (inactive) | 96.5% (inactive) | 111% (inactive) | 96% (inactive) | 6.26% (inactive) | 89.7% | 96% | -1.35% (inactive) | -4.92% (inactive)
23 | Cc1occc1-c1nnc(SCC(=O)NCC2CCCO2)n1C (stereo not given) | 86% | 96.5% (inactive) | 86% (inactive) | 92.2% (inactive) | 96.6% (inactive) | 2.64% (inactive) | 94% | 96.6% | -4.93% (inactive) | 18.7% (inactive)
24 | CCOC(=O)C1CCCN(C(=O)c2cc3c(=O)n4cccc(C)c4nc3n2C)C1 (stereo not given) | 106% | 77% (inactive) | 106% (inactive) | 108% (inactive) | 94.3% (inactive) | 5.81% (inactive) | 88.4% | 94.3% | -7.3% (inactive) | 2.7% (inactive)
25 | Cc1ccc(C)c2[nH]c(=O)c(CN(CCN3CCCC3)C(=O)Nc3cccc(Cl)c3)cc12 | 87% | 84% (inactive) | 87% (inactive) | 15.6% (active) | 26.6% (active) | -6.23% (inactive) | 32.8% | 26.6% | -8.22% (inactive) | -0.32% (inactive)
26 | COC(=O)CN(c1ccc(C)c(Cl)c1)S(C)(=O)=O | 108% | 100% (inactive) | 108% (inactive) | 99.5% (inactive) | 101% (inactive) | 10.7% (inactive) | 90.5% | 101% | -2.27% (inactive) | -0.81% (inactive)
27 | O=C(NCC(c1cccnc1)N1CCOCC1)c1cccs1 (stereo not given) | 101% | 75.5% (inactive) | 101% (inactive) | 89.6% (inactive) | 92.5% (inactive) | -0.595% (inactive) | 93.1% | 92.5% | -2.24% (inactive) | 11.2% (inactive)
